ChEMBL document CHEMBL2021801, “Thienopyridine ureas as dual inhibitors of the VEGF and Aurora kinase families” (Bioorg Med Chem Lett, 2012)

What was measured:
[1] = molecular target: T1, Aurora kinase B (Homo sapiens, UniProt Q96GD4); details: NCI-H1229
[2] = molecular target: T1, Aurora kinase B; assay: Inhibition of Aurora B using 1 mM ATP by HTRF assay
[3] = system: Mus musculus; assay: In vivo inhibition of KDR in po dosed mouse assessed as estradiol-induced uterine edema; format: functional
[4] = molecular target: T2, Vascular endothelial growth factor receptor 2 (Homo sapiens, UniProt P35968); assay: Inhibition of KDR using 1 mM ATP by HTRF assay
[5] = molecular target: T2, Vascular endothelial growth factor receptor 2; assay: Inhibition of human KDR phosphorylation expressed in mouse NIH3T3 cells; format: cell-based
[6] = molecular target: T3, Cytochrome P450 3A4 (Homo sapiens, UniProt P08684); assay: Inhibition of CYP3A4 up to 10 uM; format: ADME
[7] = Oral bioavailability in CD1 (ICR) mouse at 10 mg/kg; format: ADME, organism-based; details: in vivo
[8] = Volume of distribution in CD1 (ICR) mouse at 3 mg/kg, iv; format: ADME, organism-based; set-up: dose 3 mg/kg, route intravenous; details: in vivo
[9] = AUC in CD1 (ICR) mouse at 10 mg/kg, po; format: ADME, organism-based; set-up: dose 10 mg/kg, route oral; details: plasma
[10] = Half life in CD1 (ICR) mouse at 3 mg/kg, iv; format: ADME, organism-based; set-up: dose 3 mg/kg, route intravenous; details: in vivo
[11] = Clearance in CD1 (ICR) mouse at 3 mg/kg, iv; format: ADME, organism-based; set-up: dose 3 mg/kg, route intravenous; details: in vivo
[12] = Half life in mouse; format: ADME, organism-based; details: in vivo
[13] = Volume of distribution at steady state in dog; format: ADME, organism-based, Canis lupus familiaris; details: in vivo, read-out: Vdss
[14] = Protein binding in rat; format: ADME, organism-based; details: plasma, read-out: PB
[15] = Plasma clearance in rat; format: ADME, organism-based
[16] = Aqueous solubility of the compound; format: physicochemical; details: buffer
Procedure, shortened: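 Aqueous solubility was measured across the physiological pH range.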

[17] = Volume of distribution at steady state in rat; format: ADME, organism-based; details: in vivo, read-out: Vdss
[18] = species: Canis familiaris; assay: Cardiotoxicity in dog assessed as QT prolongation time at 32.1 uM plasma concentration; format: toxicity, organism-based, Canis lupus familiaris
[19] = Plasma clearance in mouse; format: ADME, organism-based
[20] = Half life in rat; format: ADME, organism-based; details: in vivo
[21] = molecular target: T3, Cytochrome P450 3A4; assay: Inhibition of CYP3A4; format: ADME
[22] = Protein binding in mouse; format: ADME, organism-based; details: plasma, read-out: PB
[23] = Lipophilicity, log D of the compound at pH 7; format: physicochemical; details: buffer
[24] = Plasma clearance in dog; format: ADME, organism-based, Canis lupus familiaris
[25] = Half life in dog; format: ADME, organism-based, Canis lupus familiaris; details: in vivo
[26] = Protein binding in dog; format: ADME, organism-based, Canis lupus familiaris; details: plasma, read-out: PB
[27] = molecular target: Voltage-gated inwardly rectifying potassium channel KCNH2 (Homo sapiens, UniProt Q12809); assay: Inhibition of human Erg by patch clamp assay in absence of plasma protein
[28] = species: Canis familiaris; assay: Cardiotoxicity in dog assessed as QT prolongation time at 117 uM plasma concentration; format: toxicity, organism-based, Canis lupus familiaris
[29] = Volume of distribution at steady state in mouse; format: ADME, organism-based; details: in vivo, read-out: Vdss

T2 sequence (P35968 whole entry): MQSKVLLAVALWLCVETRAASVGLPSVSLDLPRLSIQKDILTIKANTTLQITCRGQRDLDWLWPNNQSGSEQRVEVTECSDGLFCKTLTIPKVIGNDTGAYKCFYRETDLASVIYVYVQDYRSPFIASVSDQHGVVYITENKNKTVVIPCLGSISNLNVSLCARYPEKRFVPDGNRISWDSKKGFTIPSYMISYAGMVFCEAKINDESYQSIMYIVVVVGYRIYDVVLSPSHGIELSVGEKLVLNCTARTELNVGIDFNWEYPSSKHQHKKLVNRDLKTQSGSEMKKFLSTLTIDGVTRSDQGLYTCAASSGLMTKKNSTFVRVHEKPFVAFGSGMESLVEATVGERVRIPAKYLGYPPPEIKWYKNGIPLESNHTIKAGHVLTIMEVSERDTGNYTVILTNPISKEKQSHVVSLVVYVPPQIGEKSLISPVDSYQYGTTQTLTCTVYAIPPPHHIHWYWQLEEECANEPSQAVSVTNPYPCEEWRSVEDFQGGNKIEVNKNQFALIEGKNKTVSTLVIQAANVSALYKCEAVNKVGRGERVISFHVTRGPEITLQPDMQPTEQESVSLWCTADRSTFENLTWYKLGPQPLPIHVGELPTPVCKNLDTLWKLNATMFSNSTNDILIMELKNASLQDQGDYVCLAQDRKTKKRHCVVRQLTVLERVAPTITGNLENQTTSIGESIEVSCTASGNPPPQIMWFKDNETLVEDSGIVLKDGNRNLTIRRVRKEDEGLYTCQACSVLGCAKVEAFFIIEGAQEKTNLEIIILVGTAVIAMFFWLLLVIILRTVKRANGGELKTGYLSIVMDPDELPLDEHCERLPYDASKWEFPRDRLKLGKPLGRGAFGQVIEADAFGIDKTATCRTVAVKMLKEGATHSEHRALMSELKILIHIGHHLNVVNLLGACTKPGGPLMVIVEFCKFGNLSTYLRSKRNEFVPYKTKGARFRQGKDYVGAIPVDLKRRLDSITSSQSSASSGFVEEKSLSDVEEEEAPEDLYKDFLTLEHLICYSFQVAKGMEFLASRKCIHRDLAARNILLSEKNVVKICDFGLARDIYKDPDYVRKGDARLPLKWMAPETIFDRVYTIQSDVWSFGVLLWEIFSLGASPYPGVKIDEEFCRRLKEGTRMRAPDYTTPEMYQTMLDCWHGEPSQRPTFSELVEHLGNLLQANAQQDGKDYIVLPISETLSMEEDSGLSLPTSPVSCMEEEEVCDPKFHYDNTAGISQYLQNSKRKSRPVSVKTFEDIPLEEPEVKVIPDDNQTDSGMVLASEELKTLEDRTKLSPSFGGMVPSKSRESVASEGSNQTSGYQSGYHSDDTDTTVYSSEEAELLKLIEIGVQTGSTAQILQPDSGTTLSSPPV
T3 sequence (P08684 whole entry): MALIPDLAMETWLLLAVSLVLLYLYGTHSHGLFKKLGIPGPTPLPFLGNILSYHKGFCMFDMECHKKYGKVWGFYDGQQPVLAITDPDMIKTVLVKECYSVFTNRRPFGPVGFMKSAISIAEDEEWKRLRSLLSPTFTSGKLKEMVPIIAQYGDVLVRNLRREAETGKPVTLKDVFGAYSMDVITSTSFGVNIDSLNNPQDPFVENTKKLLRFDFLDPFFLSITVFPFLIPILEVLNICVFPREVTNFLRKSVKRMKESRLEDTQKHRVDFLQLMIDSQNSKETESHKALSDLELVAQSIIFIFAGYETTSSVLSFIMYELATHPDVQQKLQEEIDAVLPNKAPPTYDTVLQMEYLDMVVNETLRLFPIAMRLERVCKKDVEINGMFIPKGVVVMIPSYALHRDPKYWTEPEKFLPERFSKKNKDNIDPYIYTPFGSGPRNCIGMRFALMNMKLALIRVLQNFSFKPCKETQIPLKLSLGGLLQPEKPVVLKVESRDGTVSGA
T1 sequence (Q96GD4 whole entry): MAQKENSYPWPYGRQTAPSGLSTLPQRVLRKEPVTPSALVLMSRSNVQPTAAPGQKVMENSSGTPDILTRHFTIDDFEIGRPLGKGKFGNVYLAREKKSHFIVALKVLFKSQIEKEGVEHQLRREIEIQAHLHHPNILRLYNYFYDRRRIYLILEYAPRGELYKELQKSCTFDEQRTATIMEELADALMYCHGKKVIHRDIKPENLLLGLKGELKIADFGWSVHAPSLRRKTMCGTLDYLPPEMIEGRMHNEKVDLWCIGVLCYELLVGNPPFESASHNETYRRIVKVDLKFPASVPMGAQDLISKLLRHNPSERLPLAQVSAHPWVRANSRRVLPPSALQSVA
Sequence of Voltage-gated inwardly rectifying potassium channel KCNH2 (Q12809 whole entry): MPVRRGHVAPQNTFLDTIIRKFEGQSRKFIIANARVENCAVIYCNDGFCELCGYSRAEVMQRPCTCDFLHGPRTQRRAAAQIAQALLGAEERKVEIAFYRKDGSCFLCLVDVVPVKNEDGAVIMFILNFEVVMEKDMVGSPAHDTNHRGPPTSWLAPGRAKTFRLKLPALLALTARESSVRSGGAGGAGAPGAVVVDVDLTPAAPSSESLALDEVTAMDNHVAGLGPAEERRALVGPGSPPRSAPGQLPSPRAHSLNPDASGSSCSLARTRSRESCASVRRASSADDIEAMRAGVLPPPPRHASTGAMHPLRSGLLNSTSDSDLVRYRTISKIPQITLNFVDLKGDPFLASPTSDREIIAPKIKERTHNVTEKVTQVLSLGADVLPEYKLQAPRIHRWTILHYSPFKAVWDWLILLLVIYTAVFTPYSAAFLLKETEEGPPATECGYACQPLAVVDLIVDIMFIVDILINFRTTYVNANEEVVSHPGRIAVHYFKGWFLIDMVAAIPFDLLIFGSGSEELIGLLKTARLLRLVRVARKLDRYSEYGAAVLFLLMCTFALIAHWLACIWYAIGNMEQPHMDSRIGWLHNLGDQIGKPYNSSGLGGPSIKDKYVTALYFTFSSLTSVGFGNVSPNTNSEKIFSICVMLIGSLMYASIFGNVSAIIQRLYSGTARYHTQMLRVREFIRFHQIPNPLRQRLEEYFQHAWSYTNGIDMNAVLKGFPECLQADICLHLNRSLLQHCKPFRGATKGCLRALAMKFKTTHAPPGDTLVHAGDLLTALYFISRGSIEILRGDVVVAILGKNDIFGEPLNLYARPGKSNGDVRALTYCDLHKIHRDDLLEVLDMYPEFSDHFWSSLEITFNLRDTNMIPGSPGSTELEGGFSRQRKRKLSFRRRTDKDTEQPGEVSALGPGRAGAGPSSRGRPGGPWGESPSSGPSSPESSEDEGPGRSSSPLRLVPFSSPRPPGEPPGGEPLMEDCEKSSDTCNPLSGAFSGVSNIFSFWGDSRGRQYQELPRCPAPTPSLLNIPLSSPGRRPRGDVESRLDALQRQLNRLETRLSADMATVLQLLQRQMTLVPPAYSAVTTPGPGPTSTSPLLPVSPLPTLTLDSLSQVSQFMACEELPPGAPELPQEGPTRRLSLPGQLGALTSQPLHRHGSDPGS

Cn1cc(-c2cnc(N)c3c(-c4ccc(NC(=O)Nc5ccc(Cl)cc5)cc4)csc23)cn1
EC15 [1]: 27 nM
IC50 [2]: 48 nM
ED50 [3]: 0.3 mg/kg
IC50 [4]: 8 nM

Nc1ncc(-c2cnn(CCCN3CC[C@@H](O)C3)c2)c2scc(-c3ccc(NC(=O)Nc4cccc(F)c4)cc3)c12
EC15 [1]: < 1 nM
IC50 [2]: 2 nM
IC50 [4]: 2 nM

Cc1ccccc1NC(=O)Nc1ccc(-c2csc3c(-c4cnn(C)c4)cnc(N)c23)cc1
EC15 [1]: 2 nM
IC50 [2]: 8 nM
ED50 [3]: 3.5 mg/kg
IC50 [4]: 2 nM

Cc1cccc(NC(=O)Nc2ccc(-c3csc4c(-c5cc[nH]c5)cnc(N)c34)cc2)c1
EC15 [1]: 389 nM
IC50 [2]: 68 nM
IC50 [5]: 1 nM
IC50 [4]: 4 nM

CS(=O)(=O)CCn1cc(-c2cnc(N)c3c(-c4ccc(NC(=O)Nc5cccc(F)c5)cc4)csc23)cn1
EC15 [1]: 4 nM
IC50 [2]: 11 nM
ED50 [3]: 10 mg/kg
IC50 [4]: 1 nM

CC(C)Cn1cc(-c2cnc(N)c3c(-c4ccc(NC(=O)Nc5cccc(F)c5)cc4)csc23)cn1
EC15 [1]: 355 nM
IC50 [2]: 177 nM
ED50 [3]: 1.1 mg/kg
IC50 [4]: 25 nM

Cn1cc(-c2cnc(N)c3c(-c4ccc(NC(=O)Nc5cccc(C(N)=O)c5)cc4)csc23)cn1
EC15 [1]: 413 nM
IC50 [2]: 23 nM
ED50 [3]: > 10 mg/kg
IC50 [4]: 2 nM

COc1ccc(NC(=O)Nc2ccc(-c3csc4c(-c5cnn(C)c5)cnc(N)c34)cc2)cc1
inhibition (INH) [6]: < 20%
bioavailability [7]: 44%
Vd [8]: 1.5 L/kg
EC15 [1]: 57 nM
AUC [9]: 5220 ng·h/mL
IC50 [2]: 114 nM
half-life [10]: 1.3 h
ED50 [3]: 1.3 mg/kg
clearance [11]: 15 mL/min/kg
IC50 [4]: 6 nM

C[C@@H](O)Cn1cc(-c2cnc(N)c3c(-c4ccc(NC(=O)Nc5cccc(F)c5)cc4)csc23)cn1
inhibition (INH) [6]: < 20%
bioavailability [7]: 42%
Vd [8]: 1.2 L/kg
EC15 [1]: 2 nM
AUC [9]: 14600 ng·h/mL
IC50 [2]: 1 nM
half-life [10]: 2.9 h
ED50 [3]: 1.2 mg/kg
clearance [11]: 5 mL/min/kg

Cc1cccc(NC(=O)Nc2ccc(-c3csc4c(C#CCN(C)C)cnc(N)c34)cc2)c1
EC15 [1]: 141 nM
IC50 [2]: 11 nM

CNC(=O)c1cnc(N)c2c(-c3ccc(NC(=O)Nc4cccc(C)c4)cc3)csc12
EC15 [1]: 46 nM
IC50 [2]: 13 nM
IC50 [5]: 1 nM

Cc1cccc(NC(=O)Nc2ccc(-c3csc4c(-c5ccsc5)cnc(N)c34)cc2)c1
EC15 [1]: > 300 nM
IC50 [2]: 179 nM
IC50 [5]: 31 nM
IC50 [4]: 9 nM

Nc1ncc(-c2cnn(CCN3CCCCC3)c2)c2scc(-c3ccc(NC(=O)Nc4cccc(F)c4)cc3)c12
EC15 [1]: < 3 nM
IC50 [2]: 8 nM
ED50 [3]: > 10 mg/kg
IC50 [4]: 4 nM

Nc1ncc(-c2cnn(CCO)c2)c2scc(-c3ccc(NC(=O)Nc4cccc(F)c4)cc3)c12 [ILORASERTIB]
inhibition (INH) [6]: < 20%
half-life [12]: 4 h
Vd [13]: 0.4 L/kg
bioavailability [7]: 47%
Vd [8]: 1.7 L/kg
fraction unbound [14]: < 0.01
clearance [15]: < 5 mL/min/kg
solubility [16]: < 78 µM
EC15 [1]: 12 nM
Vd [17]: 0.4 L/kg
Time [18]: 11 ms
clearance [19]: < 5 mL/min/kg
AUC [9]: 18600 ng·h/mL
half-life [10]: 4.7 h
half-life [20]: 4 h
IC50 [21]: > 30000 nM
fraction unbound [22]: < 0.01
logD [23]: 4.5
clearance [24]: < 5 mL/min/kg
ED50 [3]: 3.2 mg/kg
half-life [25]: 4 h
fraction unbound [26]: < 0.01
IC50 [27]: 1000 nM
Time [28]: 25 ms
Vd [29]: 0.4 L/kg
clearance [11]: 5 mL/min/kg

Cc1cccc(NC(=O)Nc2ccc(-c3csc4c(-c5cn[nH]c5)cnc(N)c34)cc2)c1
EC15 [1]: 31 nM
IC50 [2]: 8 nM
